Reference: ChEMBL document CHEMBL4354861, “Re-Evaluating the Mechanism of Action of α,β-Unsaturated Carbonyl DUB Inhibitors b-AP15 and VLX1570: A Paradigmatic Example of Unspecific Protein Cross-linking with Michael Acceptor Motif-Containing Drugs” (J Med Chem, 2020)
Calls of active or inactive are those of the source. The calls are words filed in the database; no cut-off is given here.

Legend:
[1] = system: HeLa; assay: Inhibition of deubiquitinase in human HeLa cell extracts assessed as induction of accumulation of high molecular weight ubiquitylated proteins at 10 uM incubated for 2 hrs in presence of DTT by immunoblot analysis; type: cell-free
[2] = system: HeLa; assay: Inhibition of deubiquitinase in human HeLa cell extracts assessed as decrease in global DUB activity at 10 uM using luminescent substrate Ub-AML; type: cell-free
Method in brief: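 HeLa crude extracts used as the DUB source, prepared as for the ABP assays. Global DUB activity read by luminescence with Ub-AML substrate, using the Glo reagent protocol.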

With `C=CC(=O)N1C/C(=C\c2ccc([N+](=O)[O-])cc2)C(=O)/C(=C/c2ccc([N+](=O)[O-])cc2)C1` the inhibition [1] was “inactive” and the inhibition [2] was “Active”.
